Active and inactive are the calls of the source. The rule behind the calls is not given here.
Key:
[1] = Total plasma clearance after iv dose of 5.10 mg/kg in rats; format: ADME, organism-based; design: dose 5.1 mg/kg, route intravenous; details: rat, 5.1 mg/kg, read-out: Clp (converted)
[2] = Area under curve was determined for the compound after iv dose of 5.10 mg/kg in rats; format: ADME, organism-based; design: dose 5.1 mg/kg, route intravenous; details: rat, in vivo, 5.1 mg/kg
[3] = Area under curve was determined for the compound after po dose of 5.22 mg/kg in rats; format: ADME, organism-based; design: dose 5.22 mg/kg, route oral; details: rat, in vivo
[4] = Maximum serum concentration after po dose of 5.22 mg/kg in rats; format: ADME, organism-based; design: dose 5.22 mg/kg, route oral; details: rat
[5] = Oral bioavailability in rats at a dose of 5.22 mg/kg; format: ADME, organism-based; details: rat, in vivo
[6] = Time at which Cmax was reached was determined after po dose of 5.22 mg/kg of compound in rats; format: ADME, organism-based; design: dose 5.22 mg/kg, route oral; details: rat, in vivo
In short: (§1)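 Male Sprague–Dawley rats dosed orally with compound in a solution formulation, n = 3–4 per compound; serum drug concentrations measured over time, lower limit of quantitation 50 ng/mL. Tmax reported as the range of observed values across animals.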

[7] = Half-life after po dose of 5.22 mg/kg in rats; format: ADME, organism-based; design: dose 5.22 mg/kg, route oral; details: rat, in vivo
[8] = target: T1, GABA-A receptor; anion channel (Rattus norvegicus) (UniProt O09028+P15431+P18506+P18508+P19969+P20236+P23574+P23576+P28471+P28473+P30191+P62813+P63079+P63138+Q91ZM7+Q9ES14); experiment: (§2) Displacement of [3H]flunitrazepam from GABA-A benzodiazepine receptor of rat cortical membranes; format: cell membranes; design: concentration or dose not given beside the values; details: Membrane, concentration not given here
In short: (§3)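 Rat membranes incubated 60 min at 4 °C with [3H]flunitrazepam, 50 µg membrane protein and graded test drug in 200 µL containing NaCl, 10 mM Hepes/Tris pH 7.4 and 1 mM MgCl2; bound ligand separated by rapid filtration on GF/B; mean affinity, SE ≤10% of mean.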

[9] = target: GABA-A receptor; anion channel; experiment: as §2; format: cell membranes, Membrane; in short: as §3
[10] = target: T1, GABA-A receptor; anion channel (Rattus norvegicus); experiment: Shift in [35S]TBPS binding to GABA-A Benzodiazepine receptor of rat brain membrane
[11] = target: T2, GABA-A receptor; alpha-1/beta-2/gamma-2 (Homo sapiens) (UniProt P14867+P47870+P18507); experiment: (§4) In vitro GABA-mediated chloride current in A293 cells expressing GABA-A benzodiazepine receptor alpha-1-beta-2-gamma-2 subunits at 5 uM; format: functional, cell-based; details: HEK293
[12] = target: GABA A receptor alpha-3/beta-2/gamma-2 (Homo sapiens) (UniProt P47870+P18507+P34903); experiment: In vitro GABA-mediated chloride current in A293 cells expressing GABA-A benzodiazepine receptor alpha-3-beta-2-gamma-2 subunits at 5 uM; format: functional, cell-based; details: HEK293
Mus musculus [13] = species on record: Mus musculus; experiment: Ability to antagonize the muscle relaxation effect in mice caused by a benzodiazepine full agonist, triazolam.; format: functional
In short: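 Muscle relaxation induced by triazolam; test compound and triazolam given separately, traction scored 30 min after dosing; ED50 for blocking the relaxant effect.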

Mus musculus [14] = experiment: In vivo efficacy is evaluated by percent control of cerebellar GMP levels in (drug+stress) treated mice/mice under stress; format: functional; design: concentration or dose not given beside the values
In short: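 Male CF-1 mice given drug orally in vehicle 122 before electric footshock stress, controls given vehicle (1 mL/100 g); killed 30 min after treatment; cerebellum homogenized in 1% perchloric acid, iced 30 min, boiled 5 min, spun 17000g 20 min; supernatant cGMP by radioimmunoassay, expressed as % of stress control.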

Mus musculus [15] = experiment: In vivo acute electroshock physical dependence activity in mice; Active; format: functional, organism-based
Rattus norvegicus [16] = experiment: In vivo efficacy evaluated for ability to antagonize metrazole induced clonic convulsions in rat after ip injection; format: functional
Rattus norvegicus [17] = experiment: Geller-cook activity was determined using wilcoxon signed rank test on non punished schedule at dose 1 mg/kg in rats; format: functional
In short: (§5)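 Geller–Cook conflict schedule with punished and nonpunished response rates recorded per treatment; 6 animals per dose, controls 12–17; each dose compared to its own control by Wilcoxon signed rank test, p < 0.05.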

Rattus norvegicus [18] = experiment: Geller-cook activity was determined using wilcoxon signed rank test on non punished schedule at dose 3 mg/kg in rats; format: functional; in short: as §5
Rattus norvegicus [19] = experiment: Geller-cook activity was determined using wilcoxon signed rank test on punished schedule at dose 1 mg/kg in rats; format: functional; in short: as §5
Rattus norvegicus [20] = experiment: Geller-cook activity was determined using wilcoxon signed rank test on punished schedule at dose 3 mg/kg in rats; format: functional; in short: as §5
Rattus norvegicus [21] = experiment: Mean number of shocks produced by CDPZ in rats at a dose of 12 mg/kg was determined by vogel's punished licking assay; format: functional
In short: (§6)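 Vogel punished licking test in rats; number of shocks accepted recorded per dose group (n 6–10); each dose compared with the 0 mg/kg group of the same experiment by Wilcoxon rank sum test.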

Rattus norvegicus [22] = experiment: Mean number of shocks produced by the compound in rats at a dose of 0 mg/kg was determined by vogel's punished licking assay; format: functional; in short: as §6
Rattus norvegicus [23] = experiment: Mean number of shocks produced by the compound in rats at a dose of 0.3 mg/kg was determined by vogel's punished licking assay; format: functional; in short: as §6
Rattus norvegicus [24] = experiment: Mean number of shocks produced by the compound in rats at a dose of 1 mg/kg was determined by vogel's punished licking assay; format: functional; in short: as §6
Rattus norvegicus [25] = experiment: Mean number of shocks produced by the compound in rats at a dose of 10 mg/kg was determined by vogel's punished licking assay; format: functional; in short: as §6
Rattus norvegicus [26] = experiment: Mean number of shocks produced by the compound in rats at a dose of 3 mg/kg was determined by vogel's punished licking assay; format: functional; in short: as §6
[27] = target: T2, GABA-A receptor; alpha-1/beta-2/gamma-2 (Homo sapiens); experiment: as §4; format: functional, cell-based; details: HEK293; remark: listed apart in the source
[28] = Half-life after iv dose of 5.10 mg/kg in rats; format: ADME, organism-based; design: dose 5.1 mg/kg, route intravenous; details: rat, in vivo, 5.1 mg/kg
[29] = Area under the curve was determined for the compound after iv dose of 4.97 mg/kg in rats; format: ADME, organism-based; design: dose 4.97 mg/kg, route intravenous; details: rat, in vivo
[30] = Total plasma clearance was determined for the compound after iv dose of 4.97 mg/kg in rats; format: ADME, organism-based; design: dose 4.97 mg/kg, route intravenous; details: rat, read-out: Clp (converted)
[31] = Area under curve was determined for the compound after po dose of 5.03 mg/kg in rats; format: ADME, organism-based; design: dose 5.03 mg/kg, route oral; details: rat, in vivo
[32] = Maximum serum concentration was determined for the compound after po dose of 5.03 mg/kg in rats; format: ADME, organism-based; design: dose 5.03 mg/kg, route oral; details: rat
[33] = Oral bioavailability at a dose of 5.03 mg/kg in rats; format: ADME, organism-based; details: rat, in vivo
[34] = Time at which Cmax was reached was determined for the compound after po dose of 5.03 mg/kg in rats; format: ADME, organism-based; design: dose 5.03 mg/kg, route oral; details: rat, in vivo; in short: as §1
[35] = half-life after po dose of 5.03 mg/kg in rats; format: ADME, organism-based; design: dose 5.03 mg/kg, route oral; details: rat, in vivo
Mus musculus [36] = experiment: In vivo acute electroshock physical dependence activity in mice; Not active.; format: functional, organism-based
[37] = Half-life after iv dose of 4.97 mg/kg in rats; format: ADME, organism-based; design: dose 4.97 mg/kg, route intravenous; details: rat, in vivo
Mus musculus [38] = experiment: In vivo efficacy was evaluated for their ability to antagonize metrazole induced clonic convulsants in rat after ip injection.
Mus musculus [39] = experiment: In vivo efficacy is evaluated by percent control of cerebellar GMP content in CF1 mice and result is expressed as crebrellar GMP levels in (drug+stress) treated mice and mice under stress.; format: functional
In short: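 Male CF-1 mice dosed orally in vehicle 122 (controls get vehicle, 1 mL/100 g), then given electric footshock stress. Killed 30 min after dosing. Cerebellum homogenized in 10 volumes of 1% perchloric acid, kept 30 min on ice, boiled 5 min, spun 17000g for 20 min. cGMP measured by radioimmunoassay. Expressed as % of the (drug + stress)/stress response versus vehicle-shock controls.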

Mus musculus [40] = species on record: Mus musculus; experiment: Compound was evaluated for their ability to antagonize the muscle relaxation effects of benzodiazepine full agonist, triazolam.

Structure (SMILES)	inhibition [8]	Ki [9]	Shift [10]	Change in Cl- current [11]	Change in Cl- current [12]	ED50 (Mus musculus [13])	Control (Mus musculus [14])	ED50 (Rattus norvegicus [16])	Mean no. of shocks (Rattus norvegicus [21])	Mean no. of shocks (Rattus norvegicus [22])	Mean no. of shocks (Rattus norvegicus [23])	Mean no. of shocks (Rattus norvegicus [24])	Mean no. of shocks (Rattus norvegicus [25])	Mean no. of shocks (Rattus norvegicus [26])	also measured
CCCC(=O)O.C[C@@H]1CN(C(=O)N2Cc3c(C(=O)OC(C)(C)C)ncn3-c3ccc(Cl)cc32)C[C@H](C)N1	71%	3.27 nM	0.48	0.3	0.54	> 30 mg/kg	64%	3.7 mg/kg	19	3.8	5.3	3.1	12	5.7	clearance [1]: 25.2 mL/min/kg; AUC [2]: 3540 ng·h/mL; AUC [3]: 3570 ng·h/mL; Cmax [4]: 1170 ng/mL; bioavailability [5]: 101%; Tmax [6]: 0.5 h; half-life [7]: 1.8 h; Acute electroshock activity (Mus musculus [15]): Active; Gellar cook activity (Rattus norvegicus [17]): 47; Gellar cook activity (Rattus norvegicus [18]): 43; Gellar cook activity (Rattus norvegicus [19]): 46; Gellar cook activity (Rattus norvegicus [20]): 27; Change in Cl- current [27]: 0.85; half-life [28]: 1.2 h
C[C@@H]1CN(C(=O)N2Cc3c(C(=O)OC(C)(C)C)ncn3-c3ccc(C(F)(F)F)cc32)C[C@H](C)N1	52%	32.4 nM	0.31	0.5	0.1	> 30 mg/kg	36%	21 mg/kg	23	4.9	4.6	4.9	7.9	6.4	AUC [29]: 7470 ng·h/mL; clearance [30]: 12.2 mL/min/kg; AUC [31]: 6430 ng·h/mL; Cmax [32]: 1160 ng/mL; bioavailability [33]: 84%; Tmax [34]: 1 h; half-life [35]: 2.7 h; Acute electroshock activity (Mus musculus [36]): inactive; half-life [37]: 2.4 h
CN1C(=O)CN=C(c2ccccc2)c2cc(Cl)ccc21 [DIAZEPAM]	–	–	–	–	–	–	–	–	–	–	–	–	–	–	ED50 (Mus musculus [38]): 0.5 mg/kg; Control (Mus musculus [39]): 0.44%; ED50 (Mus musculus [40]): > 30 mg/kg
